Measurements as given in article PMC5487498 (World Journal of Gastroenterology, 2017).

Legend:
Experiment in all cases: MTS cell proliferation/viability assay
[1] = tested on: CaCo-2; type: cell-based, human; settings: read-out: IC50 CaCo-2, 72 h incubation
Summary of the method: (§1)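 Cells were seeded at 10 × 10^3 cells/well and exposed 24 h later to test compound at 100, 50, 10, 5, 1 and 0.1 μmol/L for 72 h. MTS was then added for 2 h and absorbance read at 490 nm, with untreated control taken as 100%. HCT116 was grown in RPMI 1640; Caco-2 and murine 3T3 fibroblasts in high-glucose DMEM with pyruvate, 10% FBS and penicillin/streptomycin, at 37 °C and 5% CO2.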

[2] = tested on: HCT116; type: cell-based, human; settings: read-out: IC50 HCT116, 72 h incubation
Summary of the method: as §1

[3] = tested on: 3T3; type: cell-based, murine; settings: read-out: IC50 3T3, 72 h incubation, non-cancer fibroblasts
Summary of the method: as §1

Row | IC50 [1] [µM] | IC50 [2] [µM] | SMILES | IC50 [3] [µM]
1 | > 100 | > 100 | COC1N(OC)c2ccccc2C12CN=C(Nc1ccc(C(F)(F)F)cc1)S2 (racemic) [Compound K-452, (±)-cis-1,2-dimethoxy-2’-(4-trifluoromethylphenylamino)spiro{indoline-3,5’[4’,5’]dihydrothiazol}] | > 100
2 | > 100 | > 100 | CON1C(=O)C2(CN=C(Nc3ccc(C)cc3)S2)c2ccccc21 (racemic) [Compound K-466, (±)-1-methoxy-2’-(4-methylphenylamino)spiro{indoline-3,5’-[4’,5’]-dihydrothiazol}-2-one] | > 100
3 | > 100 | > 100 | CC(C)(C)OC(=O)N1c2ccccc2C2(CN=C(Nc3ccc(Cl)cc3)S2)C1N1CCCCC1 (racemic) [Compound K-467, trans-(±)-1-(terc-buthoxycarbonyl)-2-(1-piperidyl)-2’-(4-chlorophenylamino)spiro{indoline-3,5’-[4’,5’]dihydrothiazol}] | > 100
4 | > 100 | > 100 | CSC(=O)NCc1c[nH]c2ccc(F)cc12 [Compound K-455, 5-fluorobrassitin] | > 100
5 | 35.7 ± 6.49 | 33.7 ± 2.78 | CON1C(=O)C2(CN=C(Nc3ccc(C(F)(F)F)cc3)S2)c2ccccc21 (racemic) [Compound K-465, (±)-1-methoxy-2’-(4-trifluoromethylphenylamino)spiro{indoline-3,5’-[4’,5’]-dihydrothiazol}-2-one] | 34.9 ± 2.01
6 | > 100 | > 100 | COC1N(OC)c2ccc(F)cc2C12CN=C(SC)S2 (racemic) [Compound K-462, (±)-cis-5-fluoro-1-methoxyspirobrassinolmethylether] | > 100
7 | 74.18 ± 0.001 | 33 ± 2.67 | CON1C(=O)C2(CN=C(Nc3ccc(Br)cc3)S2)c2ccccc21 (racemic) [Compound K-463, (±)-1-methoxy-2’-(4-bromophenylamino)spiro{indoline-3,5’-[4’,5’]-dihydrothiazol}-2-one] | 61.1 ± 2.25
8 | > 100 | > 100 | COn1cc(CNC(=O)SC)c2cc(F)ccc21 [Compound K-459, 5-fluoro-1-methoxybrassitin] | > 100
9 | > 100 | > 100 | CC(C)(C)OC(=O)N1c2ccccc2C2(CN=C(Nc3ccc(C(F)(F)F)cc3)S2)C1N1CCCCC1 (racemic) [Compound K-471, trans-(±)-1-(terc-buthoxycarbonyl)-2-(1-piperidyl)-2’-(4-trifluoromethylphenylamino)spiro{indoline-3,5’-[4’,5’]dihydrothiazol}] | > 100
